Measurements as given in ChEMBL document CHEMBL4814057, “4-4-(Anilinomethyl)-3-[4-(trifluoromethyl)phenyl]-1H-pyrazol-1-ylbenzoic acid derivatives as potent anti-gram-positive bacterial agents” (Eur J Med Chem, 2021).
Values after ≈ are worked out from the molar mass of the structure shown. Active and inactive are the calls of the source. No cut-off for these calls is given here.

Legend:
Staphylococcus aureus [1] = assay: Antimicrobial activity against methicillin-susceptible Staphylococcus aureus ATCC 25923 assessed as bacterial growth inhibitions by CLSI protocol based microdilution method; assay type: functional
Staphylococcus aureus [2] = assay: Antimicrobial activity against antibiotic-resistant Staphylococcus aureus BM-2312 assessed as bacterial growth inhibitions by CLSI protocol based microdilution method; assay type: functional
Staphylococcus aureus [3] = assay: Antimicrobial activity against methicillin-resistant Staphylococcus aureus ATCC 33591 assessed as bacterial growth inhibitions by CLSI protocol based microdilution method; assay type: functional
Staphylococcus aureus [4] = assay: Antimicrobial activity against methicillin-resistant Staphylococcus aureus ATCC 700699 assessed as bacterial growth inhibitions by CLSI protocol based microdilution method; assay type: functional
Staphylococcus aureus [5] = assay: Antimicrobial activity against methicillin-resistant Staphylococcus aureus ATCC 33592 assessed as bacterial growth inhibitions by CLSI protocol based microdilution method; assay type: functional
[6] = system: Staphylococcus epidermidis; assay: Antimicrobial activity against methicillin-resistant Staphylococcus epidermidis ATCC 700296 assessed as bacterial growth inhibitions by CLSI protocol based microdilution method; assay type: functional
Bacillus subtilis = assay: Antimicrobial activity against Bacillus subtilis ATCC 6623 assessed as bacterial growth inhibitions by CLSI protocol based microdilution method; assay type: functional
Outline: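 Broth microdilution starting at 50 µg/ml with 2-fold serial dilutions; run in triplicate.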

Enterococcus faecium = assay: Antimicrobial activity against vancomycin-resistant Enterococcus faecium ATCC 700221 assessed as bacterial growth inhibitions by CLSI protocol based microdilution method; assay type: functional
Enterococcus faecalis = assay: Antimicrobial activity against vancomycin-susceptible Enterococcus faecalis ATCC 29212 assessed as bacterial growth inhibitions by CLSI protocol based microdilution method

Row | Structure (SMILES) | MIC (Staphylococcus aureus [1]) | MIC (Staphylococcus aureus [2]) | MIC (Staphylococcus aureus [3]) | MIC (Staphylococcus aureus [4]) | MIC (Staphylococcus aureus [5]) | MIC [6] | MIC (Bacillus subtilis) | MIC (Enterococcus faecium) | MIC (Enterococcus faecalis)
1 | O=C(O)c1ccc(-n2cc(CNc3cc(Cl)c(O)c(Cl)c3)c(-c3ccc(C(F)(F)F)cc3)n2)cc1 | 50 µg/mL (≈ 95.7 µM) | 50 µg/mL (≈ 95.7 µM) | 50 µg/mL (≈ 95.7 µM) | 50 µg/mL (≈ 95.7 µM) | 50 µg/mL (≈ 95.7 µM) | 50 µg/mL (≈ 95.7 µM) | 12.5 µg/mL (≈ 23.9 µM) | inactive | 50 µg/mL (≈ 95.7 µM)
2 | O=C(O)c1ccc(-n2cc(CNc3cccc(OC(F)(F)F)c3)c(-c3ccc(C(F)(F)F)cc3)n2)cc1 | 0.78 µg/mL (≈ 1.5 µM) | 0.78 µg/mL (≈ 1.5 µM) | 0.78 µg/mL (≈ 1.5 µM) | 50 µg/mL (≈ 95.9 µM) | 0.78 µg/mL (≈ 1.5 µM) | 3.12 µg/mL (≈ 5.98 µM) | 0.78 µg/mL (≈ 1.5 µM) | 0.78 µg/mL (≈ 1.5 µM) | 3.12 µg/mL (≈ 5.98 µM)
3 | O=C(O)c1ccc(-n2cc(CNc3ccc(Br)c(Cl)c3F)c(-c3ccc(C(F)(F)F)cc3)n2)cc1 |  |  |  |  |  |  |  |  | 0.78 µg/mL (≈ 1.37 µM)
4 | O=C(O)c1ccc(-n2cc(CNc3ccc(N4CCOCC4)c(C(F)(F)F)c3)c(-c3ccc(C(F)(F)F)cc3)n2)cc1 | 0.78 µg/mL (≈ 1.32 µM) | 1.56 µg/mL (≈ 2.64 µM) | 0.78 µg/mL (≈ 1.32 µM) | 0.78 µg/mL (≈ 1.32 µM) | 0.78 µg/mL (≈ 1.32 µM) | 1.56 µg/mL (≈ 2.64 µM) | 0.78 µg/mL (≈ 1.32 µM) | 0.78 µg/mL (≈ 1.32 µM) | 1.56 µg/mL (≈ 2.64 µM)
5 | O=C(O)c1ccc(-n2cc(CNc3ccccc3)c(-c3ccc(C(F)(F)F)cc3)n2)cc1 | 12.5 µg/mL (≈ 28.6 µM) | 12.5 µg/mL (≈ 28.6 µM) | 6.25 µg/mL (≈ 14.3 µM) | 6.25 µg/mL (≈ 14.3 µM) | 6.25 µg/mL (≈ 14.3 µM) | 12.5 µg/mL (≈ 28.6 µM) | 3.12 µg/mL (≈ 7.13 µM) | 6.25 µg/mL (≈ 14.3 µM) | 25 µg/mL (≈ 57.2 µM)
6 | O=C(O)c1ccc(-n2cc(CNc3ccc(F)c(Cl)c3)c(-c3ccc(C(F)(F)F)cc3)n2)cc1 | 0.78 µg/mL (≈ 1.59 µM) | 0.78 µg/mL (≈ 1.59 µM) | 0.78 µg/mL (≈ 1.59 µM) | 1.56 µg/mL (≈ 3.18 µM) | 0.78 µg/mL (≈ 1.59 µM) | 3.12 µg/mL (≈ 6.37 µM) | 0.78 µg/mL (≈ 1.59 µM) | 1.56 µg/mL (≈ 3.18 µM) | 6.25 µg/mL (≈ 12.8 µM)
7 | O=C(O)c1ccc(-n2cc(CNc3ccc(F)cc3)c(-c3ccc(C(F)(F)F)cc3)n2)cc1 | 6.25 µg/mL (≈ 13.7 µM) | 3.12 µg/mL (≈ 6.85 µM) | 6.25 µg/mL (≈ 13.7 µM) | 6.25 µg/mL (≈ 13.7 µM) | 12.5 µg/mL (≈ 27.4 µM) | 12.5 µg/mL (≈ 27.4 µM) | 1.56 µg/mL (≈ 3.43 µM) | 6.25 µg/mL (≈ 13.7 µM) | 25 µg/mL (≈ 54.9 µM)
8 | O=C(O)c1ccc(-n2cc(CNc3cccc(Cl)c3)c(-c3ccc(C(F)(F)F)cc3)n2)cc1 | 1.56 µg/mL (≈ 3.31 µM) | 1.56 µg/mL (≈ 3.31 µM) | 0.78 µg/mL (≈ 1.65 µM) | 0.78 µg/mL (≈ 1.65 µM) | 1.56 µg/mL (≈ 3.31 µM) | 3.12 µg/mL (≈ 6.61 µM) | 0.78 µg/mL (≈ 1.65 µM) | 0.78 µg/mL (≈ 1.65 µM) | 12.5 µg/mL (≈ 26.5 µM)
9 | O=C(O)c1ccc(-n2cc(CNc3ccc(C(=O)O)c(C(F)(F)F)c3)c(-c3ccc(C(F)(F)F)cc3)n2)cc1 | 50 µg/mL (≈ 91 µM) | 50 µg/mL (≈ 91 µM) | inactive | inactive | inactive | 50 µg/mL (≈ 91 µM) | inactive | inactive | inactive
10 | O=C(O)c1ccc(-n2cc(CNc3ccc(Cl)cc3)c(-c3ccc(C(F)(F)F)cc3)n2)cc1 | 1.56 µg/mL (≈ 3.31 µM) | 1.56 µg/mL (≈ 3.31 µM) | 1.56 µg/mL (≈ 3.31 µM) | 1.56 µg/mL (≈ 3.31 µM) | 1.56 µg/mL (≈ 3.31 µM) | 3.12 µg/mL (≈ 6.61 µM) | 0.78 µg/mL (≈ 1.65 µM) | 1.56 µg/mL (≈ 3.31 µM) | 6.25 µg/mL (≈ 13.2 µM)
11 | O=C(O)c1ccc(-n2cc(CNc3cc(Cl)ccc3Cl)c(-c3ccc(C(F)(F)F)cc3)n2)cc1 | 0.78 µg/mL (≈ 1.54 µM) | 0.78 µg/mL (≈ 1.54 µM) | 0.78 µg/mL (≈ 1.54 µM) | 0.78 µg/mL (≈ 1.54 µM) | 0.78 µg/mL (≈ 1.54 µM) | 1.56 µg/mL (≈ 3.08 µM) | 0.78 µg/mL (≈ 1.54 µM) | 0.78 µg/mL (≈ 1.54 µM) | 3.12 µg/mL (≈ 6.16 µM)
12 | O=C(O)c1ccc(-n2cc(CNc3ccc(Cl)c(Cl)c3)c(-c3ccc(C(F)(F)F)cc3)n2)cc1 | 0.78 µg/mL (≈ 1.54 µM) | 0.78 µg/mL (≈ 1.54 µM) | 0.78 µg/mL (≈ 1.54 µM) | 1.56 µg/mL (≈ 3.08 µM) | 0.78 µg/mL (≈ 1.54 µM) |  | 0.78 µg/mL (≈ 1.54 µM) | 0.78 µg/mL (≈ 1.54 µM) | 
13 | O=C(O)c1ccc(-n2cc(CNc3cc(Cl)c(F)cc3F)c(-c3ccc(C(F)(F)F)cc3)n2)cc1 | 1.56 µg/mL (≈ 3.07 µM) | 0.78 µg/mL (≈ 1.54 µM) | 1.56 µg/mL (≈ 3.07 µM) | 0.78 µg/mL (≈ 1.54 µM) | 1.56 µg/mL (≈ 3.07 µM) | 3.12 µg/mL (≈ 6.14 µM) | 0.78 µg/mL (≈ 1.54 µM) | 1.56 µg/mL (≈ 3.07 µM) | 6.25 µg/mL (≈ 12.3 µM)
14 | O=C(O)c1ccc(-n2cc(CNc3ccc(F)c(F)c3)c(-c3ccc(C(F)(F)F)cc3)n2)cc1 | 1.56 µg/mL (≈ 3.3 µM) | 1.56 µg/mL (≈ 3.3 µM) | 1.56 µg/mL (≈ 3.3 µM) | 0.78 µg/mL (≈ 1.65 µM) | 1.56 µg/mL (≈ 3.3 µM) | 6.25 µg/mL (≈ 13.2 µM) |  | 3.12 µg/mL (≈ 6.59 µM) | 12.5 µg/mL (≈ 26.4 µM)
15 | O=C(O)c1ccc(-n2cc(CNc3cc(Cl)cc(Cl)c3)c(-c3ccc(C(F)(F)F)cc3)n2)cc1 | 0.78 µg/mL (≈ 1.54 µM) | 0.78 µg/mL (≈ 1.54 µM) | 0.78 µg/mL (≈ 1.54 µM) | 0.78 µg/mL (≈ 1.54 µM) | 0.78 µg/mL (≈ 1.54 µM) | 0.78 µg/mL (≈ 1.54 µM) | 0.78 µg/mL (≈ 1.54 µM) | 0.78 µg/mL (≈ 1.54 µM) | 1.56 µg/mL (≈ 3.08 µM)
